# An excerpt weighted towards active compounds, which were near 2.9% of everything screened.
# Statin myotox sup: protects C2C12 myotubes from simvastatin toxicity; rescue of ATP level, % at 7.49 µM; 330,000 tested, 0.78% active; ATP luminescence, 48 h; scaled: DMSO 0, geranylgeraniol control 100;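 active = mean ATP rescue above about 67%, or every replicate alone reaching that limit, limit read from the data, passing the limit was not always enough; inconclusive = no clear call, values can overlap the other calls; inactive = mean under the limit and some replicate under it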;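 note: myotubes were challenged with 10 µM simvastatin during compound exposure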
# PGC1a acetyl inh: PGC1a acetylation modulation, inhibitor mode; U2OS PGC1a acetylation, AlphaScreen anti-acetyl-lysine; with virally co-expressed GCN5 acetyltransferase; AID 651687; inhibition, % at 15.6 µM; 350,000 tested, 0.17% active;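 active = every replicate shows inhibition of at least 40%; inconclusive = mean inhibition at least 40% but some replicate below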;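 note: 0% = neutral control wells and 100% = positive control wells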
# DENV2 CPE rescue: DENV2-induced cell death inhibition; CPE inhibition, % at 9.99 µM; DENV2-infected cells, cytopathic effect rescue, plate reader; 350,000 tested, 1.7% active; in the data active = CPE inhibition above about 20%, passing the limit was not always enough; inconclusive = no clear call, values can overlap the other calls; tested in BHK-21 cells;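 note: 0% = median of neutral control wells and 100% = median of positive control wells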
# SIRT5 inh: inhibitors of human sirtuin-5 desuccinylase | inhibition, % at 15 µM | AID 652115 | Purified SirT5, succinyl-peptide AMC, trypsin-coupled fluorescence | 330,000 tested, 1.1% active; in the data active = inhibition above about 15%; inconclusive = no clear call, values can overlap the other calls
# Target sequence (Q9NXA8 whole entry, looked up): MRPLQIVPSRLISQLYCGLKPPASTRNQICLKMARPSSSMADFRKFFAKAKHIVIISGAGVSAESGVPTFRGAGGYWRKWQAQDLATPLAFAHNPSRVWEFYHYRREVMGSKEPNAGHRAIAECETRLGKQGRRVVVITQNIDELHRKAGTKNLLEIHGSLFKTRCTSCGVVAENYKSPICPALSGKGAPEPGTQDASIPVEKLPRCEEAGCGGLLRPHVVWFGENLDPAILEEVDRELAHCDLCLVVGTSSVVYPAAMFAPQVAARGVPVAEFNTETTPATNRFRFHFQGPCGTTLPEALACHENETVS
# S100A4 inh HTS: inhibitors of human S100A4 binding to myosin IIA peptide. inhibition, % at 10.7 µM. S100A4/TAMRA-MyoIIA peptide fluorescence polarization. 360,000 tested, 0.14% active. P26447;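 active = mean inhibition of at least 70% across replicates, with every replicate also reaching that level; inconclusive = mean inhibition reaches 70% but some replicates fall short; inactive = mean inhibition below 70%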
# Target sequence (P26447 whole entry, looked up): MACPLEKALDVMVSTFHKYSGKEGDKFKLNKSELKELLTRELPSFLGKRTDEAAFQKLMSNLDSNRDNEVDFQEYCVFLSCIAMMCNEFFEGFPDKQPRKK
#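 Test system: S100A4 monomer protein. Medium: HEPES buffer with Ca2+, pH 7.2. Reagent: fluorescent myosin IIA peptide, 5 nM. Compound dosing: single-point compound testing. Timing: 5 min between mix addition and reading. Benchmarks: DMSO neutral and TFP positive wells.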
# An asterisk follows results filed as active; ? = inconclusive; / = not tested or not shown.
SMILES,Statin myotox sup,PGC1a acetyl inh,DENV2 CPE rescue,SIRT5 inh,S100A4 inh HTS
COc1ccc(NC(=O)NCc2ccccn2)cc1,109.7*,-8.4,/,/,/
COC(=O)c1ccc(CSc2nnc(CS(=O)Cc3ccc(Br)cc3)n2-c2ccccc2)cc1 (centres undefined),6.0,11.1,5.2,18.0*,1.2
Cc1ccc(S(=O)(=O)N[C@H]2CC[C@H](CCNC(=O)CN3CCOCC3)O[C@@H]2CO)cc1,-11.2,-2.8,3.9,-0.5,-6.5
CCC(=O)Nc1ccc2c(c1)OC[C@H](C)N(C(=O)c1cccnc1)C[C@@H](C)[C@H](OC)CN(C)C2=O,-18.7,2.0,-4.9,-1.2,-10.3
O=C(CN1CCOCC1)N1CC[C@@H]2[C@H]1c1cc(-c3ccc(F)cc3)ccc1N[C@@H]2CO,-22.0,0.8,/,-9.1,/
COc1cccc(CNC(=O)CSc2nnc3c(n2)[nH]c2ccc(F)cc23)c1,-38.5,/,-6.1,-1.5,1.2
CCSc1nc2sc3c(c2c(=O)n1-c1ccc(OC)cc1)CCN(C)C3,100.7*,4.6,7.3,3.3,1.4
C[C@@H]1CN([C@@H](C)CO)C(=O)Cc2cc(NC(=O)NC3CCCCC3)ccc2O[C@@H]1CN(C)Cc1ccc(Cl)c(Cl)c1,-17.0,-15.7,58.9*,-3.4,-2.7
COc1ccc(S(=O)(=O)Nc2ccc3c(c2)CC(=O)N([C@H](C)CO)C[C@@H](C)[C@H](CN(C)Cc2ccc(-c4ccccc4)cc2)O3)cc1,64.3,-13.9,56.8*,7.5,8.1
C[C@H](CO)N1C[C@H](C)[C@@H](CN(C)CC2CCOCC2)Oc2ncc(C#CCc3ccccc3)cc2C1=O,2.9,-5.1,3.6,3.8,5.2
O=S(=O)(c1ccc2c(c1)OCCO2)N1CCCN(S(=O)(=O)c2c(F)cccc2F)CC1,-18.7,1.4,89.7*,-0.3,-3.0
C[C@H](CO)N1C[C@H](C)[C@@H](CN(C)C(=O)C2CCCCC2)OCCCC[C@H](C)Oc2ccc(NC(=O)Nc3cccc4ccccc34)cc2C1=O,/,16.8,13.8,5.2,-9.1
Nc1ccc2c(c1)C(=O)C(=O)c1ccccc1-2,/,106.9*,/,/,/
COc1ccc(S(=O)(=O)Nc2cc3c4c(c2)CCN4C(=O)CC3)cc1,-9.8,/,59.9*,-1.0,3.3
COc1ccc(CSc2nnc(Cc3sc(-c4ccccc4)nc3-c3ccccc3)o2)cc1,96.5*,4.2,/,/,/
O=C(Cc1ccccn1)NCC[C@@H]1CC[C@@H](NC(=O)Nc2ccc(Cl)cc2)[C@@H](CO)O1,-4.4,-7.1,2.9,-1.6,-2.1
C[C@@]12C(=O)N(CCc3c[nH]c4ccccc34)CC(=O)N1[C@H]1c3ccccc3OC[C@@H]1[C@@H]2c1ccccc1,-2.1,/,53.6*,/,1.5
O=C(CCc1c[nH]c2ccccc12)OCc1cccc([N+](=O)[O-])c1,-6.3,/,26.9*,-0.4,0.2
CCC(=O)N1CC2(C1)[C@H](c1ccccc1)[C@H](CO)N2Cc1ccccc1OC,/,-10.5,-9.7,22.7*,-3.1
COc1ccc(CN(C)C[C@H]2OCCCC[C@@H](C)Oc3ccc(N(C)C)cc3C(=O)N([C@@H](C)CO)C[C@H]2C)cc1,21.8,-2.1,-3.5,-1.9,10.8
CC1(C)CC(NC(=O)C2CCC(=O)N(C3CC3)C2)CC(C)(C)C1 (centres undefined),1.6,-7.2,0.8,36.1*,1.5
Cc1cc(C)c(C(=O)COC(=O)CNC(=O)c2ccccc2C)c(C)c1,/,/,-3.0,0.6,111.2*
COc1ccc(CC(=O)c2ccc(O)cc2O)cc1,2.6,3.2,75.7*,1.7,-1.2
CCC(=O)N(C)C[C@H]1Oc2ncc(/C=C/c3ccccc3)cc2C(=O)N([C@@H](C)CO)C[C@@H]1C,10.8,-0.9,41.6*,-17.3,2.4
COc1ccc(S(=O)(=O)Nc2ccc3c(c2)C(=O)N([C@H](C)CO)C[C@H](C)[C@@H](CN(C)S(=O)(=O)c2ccc(OC)cc2)OCCCC[C@H](C)O3)cc1,/,8.2,7.7,/,/
SMILES,Statin myotox sup,PGC1a acetyl inh,DENV2 CPE rescue,SIRT5 inh,S100A4 inh HTS
O=C(NCC[C@@H]1CC[C@@H](NS(=O)(=O)c2cccc(F)c2)[C@@H](CO)O1)C1CCOCC1,-1.3,9.0,6.3,38.0*,-1.1
CO[C@@H](C(=O)N(C)C[C@@H]1OCc2ccccc2-c2c(n(C)c3ccccc23)C(=O)N([C@H](C)CO)C[C@@H]1C)c1ccccc1,-6.4,-6.0,6.0,-2.6,8.7
Cc1ccc([C@H]2N[C@]3(CCCN(Cc4cccn4C)C3=O)[C@H]3C(=O)N(Cc4ccccc4)C(=O)[C@@H]23)cc1,0.6,/,-5.4,0.8,1.1
C[C@H](CO)N1C[C@H](C)[C@@H](CN(C)C(=O)CCCN(C)C)OCCCC[C@H](C)Oc2ccc(NC(=O)CCC(F)(F)F)cc2C1=O,16.5,10.4,-0.1,-27.8,-7.6
C[C@H]1CN([C@@H](C)CO)C(=O)c2ccccc2-c2ccccc2CO[C@H]1CN(C)C(=O)CCN(C)C,/,2.2,1.8,-5.7,4.8
Cc1ccc(NC2=C(Cl)C(=O)c3ccccc3C2=O)cc1,-494.9,?,83.3*,-2.6,-3.6
CCC(=O)Nc1ccc2c(c1)C(=O)N(C)C[C@H](OC)[C@@H](C)CN(C(=O)Cc1ccccn1)[C@@H](C)CO2,-5.2,-0.4,-3.2,-0.6,-1.0
COc1cccc(OCc2ccc(Cn3nc(NC(=O)NCCc4ccc(OC)c(OC)c4)c4ccccc43)cc2)c1,-5.5,/,-2.4,35.4*,-1.9
CN(CC(=O)Nc1ccc(F)cc1)C(=O)COC(=O)c1nc(Cl)ccc1Cl,3.4,0.4,72.6*,1.2,-5.1
Cc1noc(C)c1NC(=O)Nc1cccc2c1O[C@@H](CN(C)CC1CC1)[C@H](C)CN([C@@H](C)CO)C2=O,22.9,-5.1,2.6,8.5,2.3
Cc1nn(-c2ccccn2)c2c1-c1nc(N)ncc1CC2,115.1*,28.0,/,/,/
C[C@@H]1CN([C@@H](C)CO)S(=O)(=O)c2ccc(C#Cc3ccc(F)cc3)cc2O[C@H]1CN(C)C(=O)NC1CCCCC1,35.5,-6.3,-1.0,18.8*,-2.3
CN(C)CCCNc1nc(N)c([N+](=O)[O-])c(NCCO)n1,87.3*,-11.6,0.2,0.1,-4.0
C[C@@H]1CN([C@@H](C)CO)C(=O)c2cc(NS(C)(=O)=O)ccc2O[C@@H](C)CCCCO[C@@H]1CN(C)S(=O)(=O)c1ccc(Cl)cc1,21.1,-2.0,20.3*,-4.3,5.5
COc1ccc(NC(=O)Nc2ccc3c(c2)C(=O)N([C@@H](C)CO)C[C@H](C)[C@H](CN(C)Cc2ccc(C(=O)O)cc2)OCCCC[C@H](C)O3)cc1,/,11.8,80.1*,2.5,7.2
O=C(CSC1CCc2ccccc21)NNC(=O)Nc1ccc(Cl)cc1 (centres undefined),/,/,?,/,-6.1
CN1c2ccc(-c3ccc(F)cc3)cc2[C@H]2[C@H](CCN2C(=O)Cc2ccccn2)[C@@H]1CO,34.1,-12.8,1.2,-9.1,-30.5
C[C@@H]1CN([C@H](C)CO)S(=O)(=O)c2ccc(C3=CCCC3)cc2O[C@@H]1CN(C)Cc1ccccc1F,-85.4,-5.5,8.1,-4.8,0.1
COc1ccc(-c2cnc3c(c2)C(=O)N([C@@H](C)CO)C[C@@H](C)[C@@H](CN(C)C(=O)CN(C)C)O3)cc1,6.8,10.2,-2.8,1.2,-10.0
C[C@@H]1CCCCO[C@@H](CN(C)Cc2ccc(C(F)(F)F)cc2)[C@H](C)CN([C@H](C)CO)C(=O)c2cc(NS(=O)(=O)c3ccc(Cl)cc3)ccc2O1,/,8.2,/,16.1*,6.5
O=C(CN1CCOCC1)N[C@H]1CC[C@H](CCn2cc(C3CCCC3)nn2)O[C@H]1CO,/,4.6,13.9,0.1,-0.6
